The record followed here is ChEMBL document CHEMBL1134769, “Potent and selective nonpeptide inhibitors of caspases 3 and 7” (J Med Chem, 2001).

The target in one test is Caspase-8 (Homo sapiens, UniProt Q14790). Kind of test: Inhibitory activity against Caspase-8. As to conditions: read-out: Ki app. The essentials: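 Recombinant full-length human caspase 8, ~10 units/assay, in Na+MOPS pH 7.5 with 10% glycerol, 0.25 mM EDTA and 5 mM β-mercaptoethanol. Substrate 10 μM Ac-IETD-AMC. Fluorescence at 360/460 nm, 30 °C, 5% final DMSO. Compounds screened at a single dose (typically 5–50 μM), then full IC50 curves for actives.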
Sequence of Caspase-8 (Q14790 217-374 limits assumed): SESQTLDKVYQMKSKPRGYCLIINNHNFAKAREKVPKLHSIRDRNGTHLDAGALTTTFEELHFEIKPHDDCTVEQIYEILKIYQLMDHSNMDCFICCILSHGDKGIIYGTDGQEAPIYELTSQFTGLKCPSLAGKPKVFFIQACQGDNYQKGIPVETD
Sequence of Caspase-8 (Q14790 385-479 limits assumed): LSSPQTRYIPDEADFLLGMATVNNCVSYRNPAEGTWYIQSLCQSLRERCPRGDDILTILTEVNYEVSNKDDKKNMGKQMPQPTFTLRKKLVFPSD

In test [1] the test system is C20/A4. Kind of test: In vitro inhibition of Chondrocyte cell line C20/A4 apoptosis at 25 uM of compound; Not active. The format is functional, cell-based. As to conditions: Homo sapiens. The essentials:
(§1)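 Immortalized human chondrocyte line C20/A4 seeded at 20 000 cells/well overnight, then exposed 24 h to 4 μg/mL camptothecin with or without compound. Floating and adherent cells combined and lysed 30 min at 4 °C, then clarified at 14000g. Mono- and oligonucleosome DNA fragments measured by cell death ELISA; result expressed as % inhibition of apoptosis.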

The target in a further test is T1, Caspase-7 (Homo sapiens, UniProt P55210).
T1 sequence (P55210 whole entry): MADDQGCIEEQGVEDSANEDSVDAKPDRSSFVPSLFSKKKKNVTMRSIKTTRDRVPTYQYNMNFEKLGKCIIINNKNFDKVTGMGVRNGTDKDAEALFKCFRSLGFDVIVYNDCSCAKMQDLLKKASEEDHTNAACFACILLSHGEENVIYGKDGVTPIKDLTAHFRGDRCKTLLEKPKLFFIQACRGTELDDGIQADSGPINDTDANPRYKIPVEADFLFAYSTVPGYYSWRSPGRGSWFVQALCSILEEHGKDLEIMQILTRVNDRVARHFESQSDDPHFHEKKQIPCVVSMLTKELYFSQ
Kind of test: Inhibitory activity against Caspase-7. As to conditions: read-out: Ki app. The essentials: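 Recombinant full-length human caspase 3 or 7, ~10 units/assay (1 unit = 1 pmol AMC/min). Substrate 10 μM Ac-DEVD-AMC. AMC fluorescence at 360/460 nm, 30 °C, with 5% final DMSO. Single-dose screen (typically 5–50 μM), then IC50 curves; repeated IC50s had CVs typically <30%.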

Test [2] deals with C20/A4. Kind of test: In vitro inhibition of Chondrocyte cell line C20/A4 apoptosis at 10 uM of compound; Not active. Type of test: functional, cell-based. The note with it: Homo sapiens. Put shortly:
as §1

In another test the target is T2, Caspase-6 (Homo sapiens, UniProt P55212).
T2 sequence (P55212 whole entry): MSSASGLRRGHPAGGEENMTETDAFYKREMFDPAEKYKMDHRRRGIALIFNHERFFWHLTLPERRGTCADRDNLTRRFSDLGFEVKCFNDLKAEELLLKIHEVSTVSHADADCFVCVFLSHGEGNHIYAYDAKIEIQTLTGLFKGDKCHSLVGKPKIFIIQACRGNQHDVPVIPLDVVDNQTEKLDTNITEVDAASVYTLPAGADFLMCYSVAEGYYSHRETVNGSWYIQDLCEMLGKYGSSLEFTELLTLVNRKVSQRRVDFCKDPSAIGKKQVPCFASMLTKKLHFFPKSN
Description: Inhibitory activity against Caspase-6. The note with it: read-out: Ki app. The essentials:
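Recombinant full-length human caspase 6 (~10 units/assay) in 50 mM Tris-HCl pH 7.4 with 0.1% CHAPS, 1.5 mM MgCl2, 1 mM EDTA and 5 mM β-mercaptoethanol. Substrate 10 μM Ac-DEVD-AMC. AMC monitored at 360/460 nm, 30 °C, final DMSO 5%. Single-dose screen (typically 5–50 μM), then IC50 determination.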

Test [3] concerns C20/A4. Description: In vitro inhibition of Chondrocyte cell line C20/A4 apoptosis at 10 uM of compound. The format is functional, Homo sapiens. Put shortly: as §1

Active and inactive are the calls of the source. The calls are words filed in the database; no cut-off is given here. A value given as a limit tells only on which side of the number the result lay.

As to `CN(CC1CCCN1S(=O)(=O)c1ccc2c(c1)C(=O)C(=O)N2)c1ccccc1` (centres undefined), the Ki on Caspase-8 is > 50 µM; at Caspase-7, 10 µM; on Caspase-6, 57 µM. In addition, the NA result in the test with C20/A4 [1] and in the test with C20/A4 [2] was “inactive” each time.

`O=C1Nc2ccc(S(=O)(=O)N3CCC[C@H]3COc3ccccc3)cc2C1=O`: the Ki was determined as 49 µM at Caspase-8, 0.047 µM on Caspase-7 and 29 µM on Caspase-6.

Regarding `O=C1C(=O)N(Cc2ccccc2)c2ccc(S(=O)(=O)N3CCC[C@H]3COc3ccccc3)cc21`, the Ki at Caspase-8 is > 5 µM; on Caspase-7 it was 0.006 µM; on Caspase-6, > 5 µM. Also, the Inhibition in the test on C20/A4 [3] is 48%.

As to `COC[C@@H]1CCCN1S(=O)(=O)c1ccc2c(c1)C(=O)C(=O)N2`, the Ki at Caspase-8 is > 25 µM; at Caspase-7, 0.17 µM; at Caspase-6 it was > 25 µM. In the test on C20/A4 [3], this molecule yielded an Inhibition of 44%.

Regarding `O=C1Nc2ccc(S(=O)(=O)N3CCC[C@H]3CNc3ccccc3)cc2C1=O`, the Ki at Caspase-8 is 80 µM; on Caspase-7, 0.047 µM; on Caspase-6, 7.5 µM.
